Publication PMC10074403 (Chemical Science, 2023)

Experiments:
A2780 cells = test: Intracellular EdU release from PE NPs; assay type: cell-based, human; details: 10 μM EdU equiv., 6 h with PE NPs (1 h with EdU), azide-488
Outline: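 Human ovarian adenocarcinoma A2780 cells are treated with nanoparticles of mutual prodrugs built with the nucleoside analog EdU as a gemcitabine surrogate, or with free EdU; nanoparticle exposure is 6 h. EdU incorporated into DNA is detected by click reaction with azide-488. Images show green overlap with blue-stained nuclei (cyan) to indicate nuclear EdU incorporation.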

[1] = test system: A549 human lung adenocarcinoma xenografts; test: In vivo anticancer efficacy in A549 xenografts; design: species or system female BALB/c nude mice; details: PTX 20 mg kg−1 equiv., Gem 6.4 mg kg−1, i.v. on days 0, 3, 6; n = 5

Row | SMILES | Distribution of green fluorescence (EdU incorporation into nuclei) (A2780 cells) | A549 tumor growth (relative tumor size) [1]
1 | C#Cc1cn([C@H]2C[C@H](O)[C@@H](CO)O2)c(=O)[nH]c1=O [EdU, 5-ethynyl-2′-deoxyuridine] | centralized in the area of the nucleus | –
2 | Nc1ccn([C@@H]2O[C@H](CO)[C@@H](O)C2(F)F)c(=O)n1 [Gem, gemcitabine] | – | failed to effectively suppress tumor growth
